Compound activity from PubChem BioAssay.
Only some compounds are listed: those with a hit (about 4.5% of all), similar ones and a draw of the others.
GPR7 antagonist: GPR7 receptor antagonists, primary screen, cell-based, fluorescence, single concentration; Neuropeptides B/W receptor type 1 (Homo sapiens), P48145; GPR7-expressing cells, fluorescence antagonist assay; inhibition, % at 4.4 µM; 290,000 tested, 1.1% active; in the data active = inhibition above about 16%, passing the limit was not always enough;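 also: cells stimulated with the agonist NPW; 0% = agonist with vehicle and 100% = vehicle without agonist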
Target sequence (P48145 whole entry, looked up): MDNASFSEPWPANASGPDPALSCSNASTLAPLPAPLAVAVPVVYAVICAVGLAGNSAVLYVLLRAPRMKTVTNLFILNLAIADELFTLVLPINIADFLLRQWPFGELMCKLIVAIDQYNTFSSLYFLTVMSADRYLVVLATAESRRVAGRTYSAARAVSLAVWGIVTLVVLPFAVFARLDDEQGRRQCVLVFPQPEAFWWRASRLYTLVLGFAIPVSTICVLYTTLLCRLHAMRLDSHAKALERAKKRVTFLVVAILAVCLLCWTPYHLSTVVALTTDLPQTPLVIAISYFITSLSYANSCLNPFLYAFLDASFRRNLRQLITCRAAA
TAAR1 antagonist: human TAAR1 antagonists, primary screen, Fluo-8 calcium fluorescence, CHO RD-HGA16 cells; Trace amine-associated receptor 1 (Homo sapiens), Q96RJ0; antagonist; inhibition, % at 3 µM; 360,000 tested, 1.5% active;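 active = inhibition above a per-plate cutoff, the mean inhibition of test compounds on that plate plus 3 SD, cut at about 49% in these data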;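 also: 0% = DMSO plus EC80 beta-PEA response and 100% = DMSO alone without agonist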
Target sequence (Q96RJ0 whole entry, looked up): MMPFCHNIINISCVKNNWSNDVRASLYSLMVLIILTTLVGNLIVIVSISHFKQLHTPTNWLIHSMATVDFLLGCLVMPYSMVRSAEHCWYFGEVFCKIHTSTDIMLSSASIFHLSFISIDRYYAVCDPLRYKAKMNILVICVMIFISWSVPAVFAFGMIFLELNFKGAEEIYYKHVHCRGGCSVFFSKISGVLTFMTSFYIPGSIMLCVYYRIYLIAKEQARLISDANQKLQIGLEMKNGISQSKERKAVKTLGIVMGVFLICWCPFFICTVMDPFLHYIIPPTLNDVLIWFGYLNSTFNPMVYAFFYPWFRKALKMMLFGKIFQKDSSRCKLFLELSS
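Material: CHO RD-HGA16 cells bearing hTAAR1; compound dosing: one-point dosing, 3 µM nominal final; schedule: dye loading 75 min at 37 °C, then 30 min room temperature; measured by: calcium fluorescence with Fluo-8; control set: vehicle and agonist controls; replication: n of 1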
CHO parental Ca: ATP-evoked calcium signal inhibitors, parental CHO, primary screen, counter-screen for OX1R antagonist project, cell-based, fluorescence, Fluo-8 calcium dye | parental CHO-K1, ATP-induced calcium, Fluo-8 fluorescence | inhibition, % at 5.6 µM | 330,000 tested, 0.63% active;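 active = inhibition above that plate's mean sample inhibition plus 3 SD, cut at about 26% in these data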;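 also: 0% = ATP-challenged DMSO wells and 100% = DMSO wells without ATP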
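Assay system – parental CHO cells · Reagent – ATP stimulus · Detection – intracellular calcium via Fluo-8 no-wash fluorescent dye · Evaluation – percent inhibition of ATP-evoked calcium rise, normalized to controls · Controls – ATP wells versus no-ATP DMSO wells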
OX1R antag-1: OX1R (HCRTR1) antagonists, primary screen, fluorescence, CHO/OX1R cells, Fluo-8 calcium, orexin A. AID 434989, 2010. Fluo-8 calcium fluorescence. 330,000 tested, 0.43% active. Orexin/Hypocretin receptor type 1 (Homo sapiens), O43613. inhibition, % at 5 µM;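 active = inhibition above its plate's threshold, mean inhibition of all tested compounds on the plate plus 3 SD, cut at about 37% in these data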;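 also: 0% = orexin A challenge wells and 100% = SB-334867-A antagonist wells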
OX1R antag-2: antagonists of human orexin 1 receptor (OX1R); Orexin/Hypocretin receptor type 1 (Homo sapiens), O43613; OX1R-expressing cells, FRET antagonist read-out; AID 485270, 2010; inhibition, % at 6.6 µM; 330,000 tested, 1.8% active; in the data active = inhibition mostly above about 38%, no sharp cut-off; inactive = mostly below about 40%;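 also: 0% = agonist challenge alone and 100% = reference antagonist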
TAAR1 agonist: human TAAR1 agonists, primary screen, Fluo-8 calcium fluorescence, CHO RD-HGA16 cells. AID 624467, 2012. vehicle wells 0%, saturating PEA agonist 100%. 360,000 tested, 0.99% active. activation, % at 3 µM;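 active = activation above the mean activation of all test compounds in the run plus 3 SD, cut at about 38% in these data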
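Assay system: CHO-derived RD-HGA16 cells with stable Gα16 and human TAAR1; timing: 17-24 h seeding, 75 min 37 °C dye, 30 min RT; read-out: % activation from peak over basal fluorescence ratio, DMSO-to-PEA scaled; measured by: kinetic Fluo-8 calcium fluorescence; benchmarks: low control DMSO, high control PEA (EC100); doses: 3 µM single concentration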
* marks the source's active call; other numbers are inactive results; . = no result shown.

SMILES | GPR7 antagonist | TAAR1 antagonist | CHO parental Ca | OX1R antag-1 | OX1R antag-2 | TAAR1 agonist
Cc1ccc(-n2cc(CN3CCC(CO)(Cc4cccc(C(F)(F)F)c4)CC3)cn2)cc1 | 10 | 4 | 10 | -17 | 12 | 44*
Cc1ccc(C(=O)Nc2ncc([N+](=O)[O-])s2)cc1 | 14 | 12 | 12 | 2 | 54* | 6
Cc1ccc(S(=O)(=O)/N=C2/NC(=O)/C(=C/c3cc([N+](=O)[O-])ccc3O)S2)cc1 | 17 | 38 | 48* | 43* | 20 | 30
CCC(CC)=NNc1ccc(S(N)(=O)=O)cc1[N+](=O)[O-] | 2 | -8 | 4 | -1 | 46* | -1
COc1ccccc1/C=C/C(=O)OCC(=O)c1c[nH]c2ccccc12 | . | 19 | -10 | 18 | 42* | 1
Nc1nc2ccccc2cc1C(=O)NCc1cccs1 | . | 23 | . | . | . | 3
C=CS(=O)(=O)N(Cc1ccccc1Br)[C@H](CO)Cc1ccccc1 | . | 15 | . | . | . | 22
CNc1oc(-c2ccccc2Cl)nc1C#N | 9 | -4 | -4 | -3 | 20 | 3
O=C(OCc1ccc(F)cc1)c1cccnc1Cl | -13 | -11 | 4 | -15 | 7 | -1
O=C(O)c1ccc(C(=O)c2ccc3c(c2)C(=O)N(CCO)C3=O)cc1 | -13 | -3 | 9 | -4 | 74* | 2
CN(Cc1ccccc1)C(=O)c1cccc(NC(=O)Cc2cccc(NC(=O)C3CCN(C(=O)CCc4ccccc4)CC3)c2)c1 | . | -3 | . | . | . | 6
Nc1[nH]c(C(=O)c2ccc(Br)cc2)c(-c2ccc(Br)cc2)c1C(=O)NCc1cccc2ccccc12 | . | -21 | . | . | . | 2
Cc1ccc(-c2ccccc2[C@@H]2C[C@H]3CN(C)C(=O)[C@]34CCCN24)o1 | -8 | -5 | -19 | -19 | 19 | 7
C[C@@H]1CN([C@@H](C)CO)C(=O)CCCn2cc(nn2)CO[C@H]1CN(C)C(=O)Nc1ccc(F)cc1 | . | 1 | . | . | . | 8
Cc1ccc(NC(=S)N/N=C/c2ccc(Cl)c([N+](=O)[O-])c2)cc1 | -5 | 4 | -9 | 3 | -4 | -3
O=C(N/N=C\c1cn(-c2ccccc2)nc1-c1ccccc1)c1ccc(Br)o1 | -8 | 54* | 5 | 2 | 59 | 11
COc1ccc(C(=O)NCc2nnc(SCC(=O)NC3CCCCC3)o2)cc1 | -14 | -16 | 10 | -4 | 4 | 3
COc1ccc(C(=O)Nc2ccccc2C(=O)NCc2ccco2)cc1OC | -14 | 54* | -7 | -18 | 9 | 17
O=C(Nc1ccc(S(=O)(=O)Nc2ncccn2)cc1)c1ccccc1NS(=O)(=O)c1ccc(F)cc1 | 5 | -4 | 3 | -6 | 10 | 2
COc1cc(C2C(C#N)=C(N)Oc3c2oc(CO)cc3=O)cc(OC)c1OC (centres undefined) | -8 | 3 | -11 | -14 | 19 | 4
Cc1ccc(C)c(-n2c3nc(=O)n(C)c(=O)c-3cc3ccccc32)c1 | -19 | -44 | -15 | -24 | 63* | 1
CC(=O)N(C)c1ccc(NC(=O)Nc2ccc(Cl)cc2)cc1 | . | 102* | 14 | 27 | 19 | 44*
O=C(C[C@@H]1C/C=C\C[C@@H](Cc2ccc(F)cc2)C(=O)OC[C@@H]2CCCN2C1=O)NCCO | . | -7 | 4 | -16 | -3 | 0
O=C(OCc1ccccc1)N1CCN(C(c2ccnc3ccccc23)c2nnnn2-c2ccc3c(c2)OCCO3)CC1 (centres undefined) | . | -25 | . | . | . | 1
O=C(CCCCCN1C(=O)c2ccccc2C1=O)Nc1ccc(C(=O)O)cc1 | 6 | -18 | 4 | -5 | 1 | 0
SMILES | GPR7 antagonist | TAAR1 antagonist | CHO parental Ca | OX1R antag-1 | OX1R antag-2 | TAAR1 agonist
COc1ccccc1CCNC(=O)c1ccoc1C | 12 | 16 | -14 | -25 | 9 | 40*
CC(=O)C(C(C)=O)c1c(Cl)c(O)c(O)c2c(C(=O)c3ccccc3)coc12 | -10 | 29 | -29 | -8 | 34 | 39*
C[C@H]1CN([C@@H](C)CO)C(=O)CCCn2nncc2CO[C@H]1CN(C)C(=O)Nc1cccc2ccccc12 | . | 8 | . | . | . | 2
CCN(CC)C(=O)C1=C(C)N(Cc2ccc(OC)cc2)C(=O)C(CC(=O)NC(c2ccccc2)c2ccccc2)C1 (centres undefined) | . | -7 | . | . | . | 0
CN(Cc1ccc(Cl)cc1)C(=O)c1ccc(S(=O)(=O)NCc2ccco2)cc1 | . | 15 | -8 | 9 | 34* | 10
O=C(NCc1ccco1)c1ccc2c(c1)C(=O)c1ccccc1-2 | -13 | 14 | -12 | -11 | 37* | 14
O=C(C[n+]1ccc(/C=N/O)cc1)N(Cc1ccccc1)Cc1ccccc1 | -7 | -16 | -3 | 0 | 53* | 3
COc1ccc(S(=O)(=O)Nc2ccc(S(=O)(=O)N3CCOCC3)cc2)cc1 | -3 | 16 | -5 | -11 | 17 | 2
CC(C)(C)OC(=O)C[C@H]1C/C=C\C[C@@H](CC(=O)N[C@H](CO)Cc2ccccc2)C(=O)N2CCC[C@H]2COC1=O | . | 29 | -6 | -3 | 8 | 14
C[C@@H](C(=O)Nc1ccc2ccccc2c1)[C@H]1C[C@]1(C)[C@H](NC(=O)OCc1ccccc1)c1ccccc1 | 0 | 8 | -19 | -53 | 13 | 2
CCCCCCCCCC[n+]1cccc2c3ccccc3ccc21 | 70* | 3 | . | . | . | 11
O/N=C/c1cn(-c2ccccc2)nn1 | 11 | 4 | -8 | -12 | 4 | 5
COc1cccc(N2C(=O)CC(Nc3ccc(N4CCOCC4)cc3)C2=O)c1 (centres undefined) | 2 | . | 5 | -6 | 39* | .
O=C(COC(=O)c1cc(=O)c2ccccc2o1)Nc1ccc2ccccc2c1 | -1 | -25 | -7 | -5 | 13 | 40*
C(=N\Nc1nc2ccccc2s1)/c1ccccn1 | -3 | 2 | 6 | -3 | 60* | 6
CC(O)(c1cccnc1)c1nc(-c2cccc(C#N)c2)cs1 (centres undefined) | . | -4 | . | . | . | 1
CC(=O)OCC1O[C@@H](O[C@@H]2C[C@H]3C(C)(C)[C@H](OC(C)=O)CC[C@]3(C)[C@H]3CC[C@]45C[C@]4(CC[C@H]5[C@@H](C)C[C@@H](O)[C@H](O)C(C)(C)O)[C@@]32C)[C@H](O)[C@@H](O)[C@@H]1O (some centres undefined) | 10 | . | 100* | 67* | 23 | .
Cc1ccc(C2C(C#N)=C(N)Oc3cc(N)ccc32)cc1 (centres undefined) | -6 | -15 | -6 | 0 | 3 | 5
CSc1nc2c(c(-c3ccc(O)cc3)c1C#N)CCC2 | -25 | 4 | 48* | 9 | 38 | -2
